Assay results gathered from unrelated publications.
Each line is one published result; the experiments were not run side by side.
Effect on: enzyme activity
Action: inhibitor
ABL1 T315I: Tyrosine-protein kinase ABL1 (ABL1, Homo sapiens, UniProt P00519, T315I)
ABL1: Tyrosine-protein kinase ABL1 (ABL1, Homo sapiens, UniProt P00519)

| Structure (SMILES) | target | assay | conditions | inhibition [%] |
| --- | --- | --- | --- | --- |
| CNC(=O)c1cc2c(Oc3ccc(NC(=O)C4(C(=O)Nc5ccc(F)cc5)CC4)cc3)ccnc2cc1OC | ABL1 T315I | radiometric | 1 µM | 75 |
| CNc1cccc2cc(C(=O)Nc3ccc(C(=O)O)cc3)c(=O)[nH]c12 | Tyrosine-protein kinase ABL1 (ABL1, Homo sapiens, UniProt P00519, Q252H) | – | 10 µM | 0.4 |
| CN(C)C1CCN(CC#Cc2nn(C3CCCC3)c3nc(NCc4ccccc4)ncc23)C1 (stereo not drawn) | ABL1 | FRET | 0.1 µM | 1 |
| COc1cc2ncnc(Nc3ccc(Oc4ccccc4)cc3C)c2cc1OC | Tyrosine-protein kinase ABL1 (ABL1, Homo sapiens, UniProt P00519, Y253F) | – | 1 µM | 12 |
| CCOc1cc(-c2nncn2C)ccc1Nc1ncc2cc(C)nc(NCC(C)(C)C)c2n1 | ABL1 | FRET | 1 µM | < 15 |
| CC/C(=N\NC(=O)NCc1cccc(O)c1)c1ccc(O)c(C)c1O | ABL1 | – | 0.1 µM | -0.9 |
| CS(=O)(=O)Nc1cccc(-c2csc(NC(=O)CSc3nc4nccnc4c(=O)n3CCc3ccccc3)n2)c1 | Tyrosine-protein kinase ABL1 (ABL1, Homo sapiens, UniProt P00519, E255K) | – | 10 µM | -2 |
| COc1cc2ncnc(Nc3ccc(Oc4ccccc4)c(C)c3C)c2cc1OC | ABL1 | – | 1 µM | -4 |
| CNCc1ccc(-c2cc(-c3nc(-c4ccc(S(=O)(=O)C(C)C)cc4)cnc3N)on2)cc1 | ABL1 | – | 0.4 µM | 11 |
| O=C(CSc1nc2nccnc2c(=O)n1CCc1ccccc1)Nc1nccs1 | ABL1 | – | 10 µM | 4 |
| C=CC(=O)Nc1cc(Nc2nccc(Nc3cc(Cl)c(F)cc3C(C)(C)O)n2)c(OC)cc1N1CC[C@@H](N(C)C)C1 | ABL1 T315I | – | 1 µM | 18 |
| COc1cc(-c2cc(-c3ccc(N4CCNCC4)cc3)cnc2N)cc(OC)c1OC | Tyrosine-protein kinase ABL1 (ABL1, Homo sapiens, UniProt P00519, H396P) | – | 0.1 µM | 87 |
